Results on seven molecules are retold here after ChEMBL document CHEMBL4007487, “Discovery of Novel Pyridone-Conjugated Monosulfactams as Potent and Broad-Spectrum Antibiotics for Multidrug-Resistant Gram-Negative Infections” (J Med Chem, 2017).

Converted amounts (≈) assume the structure as drawn.

The nature of data set [1]: Volume of distribution in steady state in Sprague-Dawley rat at 1 mg/kg, iv measured up to 180 mins by LC-MS/MS analysis. The conditions noted are these: in vivo, read-out: Vdss. In kind it is ADME, organism-based. The method in brief: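 Male Sprague-Dawley rats (200–220 g, n = 3 per group) received 1.0 mg/kg iv in water. Blood was taken from the retrobulbar vein at 2, 5, 15, 30, 45, 60, 90 and 180 min. Plasma was quantified by LC–MS/MS, and parameters were derived by noncompartmental analysis of mean plasma concentrations.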

For data set [2], the system named is Klebsiella pneumoniae. In words: Antibacterial activity against extended spectrum beta-lactamase KPC-2 producing multidrug resistant Klebsiella pneumoniae clinical isolates after 18 hrs by broth microdilution method. The conditions noted are these: Klebsiella pneumoniae, 18 h; read-out: MIC. It counts as functional. (Dilution methods test growth across graded concentrations, often in twofold steps.)

In the next data set the test system is Pseudomonas aeruginosa. In words: Antibacterial activity against extended spectrum beta-lactamase IMP-4 producing multidrug resistant Pseudomonas aeruginosa clinical isolates after 18 hrs by broth microdilution method. In kind it is functional.
Data set [3] in a line: Drug degradation in human plasma at 10 uM after 4 hrs by LC-MS/MS analysis. In kind it is ADME, cell-free. The conditions noted are these: read-out: Drug degradation. The gist of the method: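 Human plasma containing compound (10 μM, n = 4) was incubated for 4 h at 37 °C under 5% CO2. Concentrations at T0 and at 4 h were measured by LC–MS/MS, and degradation was expressed as a percentage relative to the T0 average.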

For a further data set, the system named is Acinetobacter baumannii. In words: Antibacterial activity against extended spectrum beta-lactamase OXA-23 producing multidrug resistant Acinetobacter baumannii clinical isolates after 18 hrs by broth microdilution method. It counts as functional.
A short description of data set [4]: in vivo. The conditions noted are these: Sprague-Dawley, rat, iv, 1 mg/kg.
A further data set has as its system Plasma. The data set can be described thus: Fraction unbound in human plasma at 10 uM after 4 hrs by LC-MS/MS based rapid equilibrium dialysis method. It counts as ADME, cell-free. The method in brief:
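Human plasma spiked at 10 μM was dialysed against buffer in a rapid equilibrium dialysis device for 4 h at 37 °C under 5% CO2 (n = 4). Both sides were quantified by LC–MS/MS. Fraction unbound was taken as the buffer concentration divided by the total plasma-side concentration.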

Data set [5] has as its system Escherichia coli. The data set can be described thus: Antibacterial activity against extended spectrum beta-lactamases producing Escherichia coli clinical isolates after 18 hrs by broth microdilution method. In kind it is functional.
Data set [6] is described as follows: Clearance in Sprague-Dawley rat at 1 mg/kg, iv measured up to 180 mins by LC-MS/MS analysis. The conditions noted are these: in vivo.
Data set [7] in a line: in vivo. The conditions noted are these: Sprague-Dawley, rat, iv, 1 mg/kg. This is another data set of the same source.
For data set [8], the system named is Klebsiella pneumoniae. In words: Antibacterial activity against Klebsiella pneumoniae isolate 212232 after 18 hrs by broth microdilution method. It counts as functional. The conditions noted are these: isolate 212232, 18 h. The method in brief: (§1)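 CLSI broth microdilution in Mueller-Hinton broth with 16 mg/L 2,2'-bipyridyl added. Compounds were dissolved in DMSO, or in water for meropenem and ceftizoxime sodium, then serially diluted in growth medium.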

In data set [9] the test system is Escherichia coli. In words: Antibacterial activity against Escherichia coli isolate 210737 after 18 hrs by broth microdilution method. The conditions noted are these: isolate 210737, 18 h. It counts as functional. The gist of the method:
as §1

For data set [10], the system named is Escherichia coli. The data set can be described thus: In vivo antibacterial activity against Escherichia coli isolate 210737 infected in Kunming mouse systemic infection model assessed as increase in mouse survival administered subcutaneously 0.5 to 4 hrs post infection measured after 48 hrs by Bliss method. It counts as functional. The conditions noted are these: isolate 210737, sc. The method in brief: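 Kunming mice, half male and half female, 18–22 g, 5 per group. Lethal systemic infection by intraperitoneal injection of 0.5 mL clinical E. coli 210737 inoculum at 5×10^4 CFU/mL. Given subcutaneously twice, at 0.5 and 4.0 h post-infection, at doses of 0.625 to 20 mg/kg.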

For data set [11], the system named is Klebsiella pneumoniae. In words: In vivo antibacterial activity against multidrug resistant Klebsiella pneumoniae isolate 212232 infected in Kunming mouse systemic infection model assessed as increase in mouse survival administered subcutaneously 0.5 to 4 hrs post infection measured after 48 hrs by Bliss method. It counts as functional. The settings on record: isolate 212232, sc. The method in brief:
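Kunming mice, half male and half female, 18–22 g, 5 per group. Infected intraperitoneally with 0.5 mL of MDR clinical K. pneumoniae 212232 at 3×10^6 CFU/mL. Subcutaneous doses of 3.125, 6.25, 12.5, 25, 50 and 100 mg/kg were given at 0.5 and 4.0 h post-infection.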

For data set [12], the system named is Klebsiella pneumoniae. In words: In vivo antibacterial activity against multidrug resistant Klebsiella pneumoniae isolate 212232 infected in Kunming mouse systemic infection model assessed as increase in mouse survival at 100 mg/kg, sc administered 0.5 to 4 hrs post infection measured after 48 hrs by Bliss method. In kind it is functional. The settings on record: isolate 212232, sc. The gist of the method: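 Lethal intraperitoneal infection of Kunming mice (mixed sex, 18–22 g, 5 per group) with 0.5 mL MDR K. pneumoniae 212232 at 3×10^6 CFU/mL. The 100 mg/kg dose was given subcutaneously at 0.5 and 4.0 h post-infection. Read-out is the percentage of mice surviving at 48 h after treatment.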

On to `CC(C)[C@H](O/N=C(\C(=O)N[C@@H]1C(=O)N(OS(=O)(=O)O)C1(C)C)c1csc(N)n1)c1cc(=O)c(O)cn1O`, for which the Vd in data set [1] is 0.36 L/kg. Further, the MIC lay in the range of 0.125 to 1 µg/mL (≈ 0.223 to 1.78 µM) in the data set with Klebsiella pneumoniae [2], 0.125 to 1 µg/mL (≈ 0.223 to 1.78 µM) in the data set with Pseudomonas aeruginosa, 1 to 2 µg/mL (≈ 1.78 to 3.57 µM) against Acinetobacter baumannii and 0.06 to 0.25 µg/mL (≈ 0.107 to 0.446 µM) in the data set with Escherichia coli [5]. For the same molecule, the metabolised at 4 h, 10 µM in [3] is 23%. The same molecule showed a half-life in the data set “in vivo [4]” of 15.6 min. The molecule further had a Fu with Plasma of 27%. The clearance at 3 h in [6] was determined as 28.5 mL/min/kg. Moreover, the AUC(0-t) at 3 h in “in vivo [7]” is 675 ng·h/mL.

For the molecule `CC1(C)[C@H](NC(=O)/C(=N\OC(CS(C)(=O)=O)c2cc(=O)c(O)cn2O)c2csc(N)n2)C(=O)N1OS(=O)(=O)O` (stereo partly drawn), the Vd in data set [1] was 0.21 L/kg. Besides, the MIC was 0.06 µg/mL (≈ 0.0983 µM) against Klebsiella pneumoniae [8]; 0.06 µg/mL (≈ 0.0983 µM) in the data set on Escherichia coli [9]; 0.06 to 2 µg/mL (≈ 0.0983 to 3.28 µM) with Klebsiella pneumoniae [2]; 1 to 32 µg/mL (≈ 1.64 to 52.4 µM) against Pseudomonas aeruginosa; 0.25 to 2 µg/mL (≈ 0.409 to 3.28 µM) against Acinetobacter baumannii. In addition, the ED50 with Escherichia coli [10] was determined as 5.32 mg/kg. For the same molecule, the metabolised at 4 h, 10 µM in [3] was 34%. In “in vivo [4]”, the half-life was 19.8 min. Also, in the data set with Plasma, the Fu is 64%. The molecule also returned a clearance at 3 h in data set [6] of 9.3 mL/min/kg. Besides, in “in vivo [7]”, the AUC(0-t) at 3 h is 1890 ng·h/mL.

For the molecule `CC(C)C(O/N=C(\C(=O)N[C@@H]1C(=O)N(OS(=O)(=O)O)C1(C)C)c1nc(N)sc1Cl)c1cc(=O)c(O)cn1O` (stereo partly drawn), in data set [1], the Vd is 1.41 L/kg. For the same molecule, the MIC was 0.06 µg/mL (≈ 0.101 µM) against Klebsiella pneumoniae [8]; 1 µg/mL (≈ 1.68 µM) against Escherichia coli [9]; 0.06 to 0.5 µg/mL (≈ 0.101 to 0.84 µM) in the data set on Klebsiella pneumoniae [2]; 0.25 to 8 µg/mL (≈ 0.42 to 13.4 µM) against Pseudomonas aeruginosa; 0.06 to 2 µg/mL (≈ 0.101 to 3.36 µM) with Acinetobacter baumannii; 0.06 to 1 µg/mL (≈ 0.101 to 1.68 µM) in the data set with Escherichia coli [5]. Besides, the ED50 in the data set with Escherichia coli [10] was 6.94 mg/kg. The metabolised at 4 h, 10 µM in data set [3] was determined as 22%. In “in vivo [4]”, this molecule showed a half-life of 90 min. Moreover, in the data set with Plasma, the Fu came out at 23%. This molecule showed a clearance at 3 h in data set [6] of 26.9 mL/min/kg. This molecule displayed an exposure AUC(0-t) at 3 h in the data set “in vivo [7]” of 634 ng·h/mL.

Consider `C[C@@H](O)[C@H]1C(=O)N2C(C(=O)O)=C(S[C@@H]3CN[C@H](C(=O)N(C)C)C3)[C@H](C)[C@H]12` [MEROPENEM], for which the MIC in the data set on Klebsiella pneumoniae [8] was more than 64 µg/mL; with Escherichia coli [9], 0.125 µg/mL (≈ 0.326 µM); in the data set with Klebsiella pneumoniae [2], 32 to 64 µg/mL (≈ 83.4 to 167 µM); against Pseudomonas aeruginosa, 32 to 64 µg/mL (≈ 83.4 to 167 µM); against Acinetobacter baumannii it was 64 µg/mL (≈ 167 µM); in the data set with Escherichia coli [5] it was 0.125 to 8 µg/mL (≈ 0.326 to 20.9 µM). The values for the ED50 in the data set on Klebsiella pneumoniae [11] and in the data set with Escherichia coli [10] were more than 100 mg/kg and 2.04 mg/kg, respectively. In the data set on Klebsiella pneumoniae [12], the survival at 100 mg/kg is 0%.

As for `CC1(C)[C@H](NC(=O)/C(=N\OCc2cc(=O)c(O)cn2O)c2csc(N)n2)C(=O)N1OS(=O)(=O)O`, the Vd in data set [1] was 0.14 L/kg. For the same molecule, the MIC against Klebsiella pneumoniae [8] is 0.25 µg/mL (≈ 0.482 µM); in the data set with Escherichia coli [9] it was 0.25 µg/mL (≈ 0.482 µM); in the data set on Klebsiella pneumoniae [2], 0.25 to 64 µg/mL (≈ 0.482 to 123 µM); in the data set on Pseudomonas aeruginosa, 1 to 4 µg/mL (≈ 1.93 to 7.71 µM); with Acinetobacter baumannii, 0.5 to 64 µg/mL (≈ 0.964 to 123 µM); against Escherichia coli [5], 0.25 to 1 µg/mL (≈ 0.482 to 1.93 µM). For the same molecule, the values for the ED50 in the data set with Klebsiella pneumoniae [11] and in the data set on Escherichia coli [10] were more than 100 mg/kg and 4.19 mg/kg, respectively. Moreover, the survival at 100 mg/kg with Klebsiella pneumoniae [12] is 40%. Besides, the metabolised at 4 h, 10 µM in data set [3] is 12%. Also, the Fu in the data set on Plasma was found to be 47%. Besides, the AUC(0-t) at 3 h in “in vivo [7]” was 1710 ng·h/mL.

Take `CC(C)C(O/N=C(\C(=O)N[C@@H]1C(=O)N(OS(=O)(=O)O)C1(C)C)c1csc(N)n1)c1cc(=O)c(O)cn1O` (stereo partly drawn): the Vd in data set [1] amounted to 0.3 L/kg. Besides, the MIC was less than 0.03 µg/mL against Klebsiella pneumoniae [8], less than 0.03 µg/mL with Escherichia coli [9], 0.25 to 1 µg/mL (≈ 0.446 to 1.78 µM) against Pseudomonas aeruginosa and 0.125 to 1 µg/mL (≈ 0.223 to 1.78 µM) in the data set with Acinetobacter baumannii. Also, the metabolised at 4 h, 10 µM in [3] was 29%. In the data set with Plasma, this molecule yielded a Fu of 35%. Besides, in “in vivo [7]”, the AUC(0-t) at 3 h came to 1730 ng·h/mL.

For `CSCC(O/N=C(\C(=O)N[C@@H]1C(=O)N(OS(=O)(=O)O)C1(C)C)c1csc(N)n1)c1cc(=O)c(O)cn1O` (stereo partly drawn), the Vd in [1] was 0.37 L/kg. In addition, the MIC with Pseudomonas aeruginosa and in the data set on Acinetobacter baumannii was 0.125 to 1 µg/mL (≈ 0.216 to 1.73 µM) throughout. In [3], the metabolised at 4 h, 10 µM came out at 28%. In addition, in “in vivo [4]”, the half-life is 15 min. This molecule also returned a Fu in the data set with Plasma of 32%. In addition, the clearance at 3 h in data set [6] came to 26.1 mL/min/kg. In “in vivo [7]”, the AUC(0-t) at 3 h is 661 ng·h/mL.

As a reminder, the MIC is the smallest concentration in the dilution series that meets the test's criterion for growth inhibition. One may read the half-life as the time needed for the level to fall by half in the phase considered. Read a high half-life as slow loss. By clearance is commonly meant a measure of how efficiently the substance is removed, as volume per time. A lower clearance goes with a low capacity for elimination. By AUC(0-t) is commonly meant the area under the concentration-time curve up to a stated or last time point. Low values mean less exposure, high ones more exposure. One may read the ED50 as the dose that gives a 50% effect, or the effect in half of the subjects.
